{"data": "Assay results of several laboratories", "LRRK2": "Leucine-rich repeat serine/threonine-protein kinase 2 (LRRK2, Homo sapiens, UniProt Q5S007)", "LRRK2 G2019S": "Leucine-rich repeat serine/threonine-protein kinase 2 (LRRK2, Homo sapiens, UniProt Q5S007, G2019S)", "note": "Protocols differ between the studies behind these lines."}
{"SMILES": "N#CCCc1ccc2c(c1)-c1[nH]c3ccc([N+](=O)[O-])cc3c1CC(=O)N2", "target": "LRRK2", "read-out": "cell-free assay", "tested at": "0.5 µM", "quantity": "remaining signal", "value": "73.8%"}
{"SMILES": "Nc1ncnc2occ(-c3ccc(NC(=O)Nc4cc(C(F)(F)F)ccc4F)cc3)c12", "target": "LRRK2", "read-out": "cell-free assay", "action": "inhibitor", "tested at": "20 µM", "quantity": "remaining signal", "value": "5.2%"}
{"SMILES": "Nc1c(C(=O)NCc2ccc(C(=O)NCCCC3CCCCC3)cc2)cnn1-c1ccccc1", "target": "LRRK2", "read-out": "binding", "technique": "competition with immobilised ligand", "tested at": "1 µM", "quantity": "remaining binding", "value": "39%"}
{"SMILES": "Cc1ccc(Nc2nccc(N(C)c3ccc4c(C)n(C)nc4c3)n2)cc1S(N)(=O)=O", "target": "LRRK2", "read-out": "enzyme activity", "action": "inhibitor", "tested at": "0.5 µM", "quantity": "remaining activity", "value": "109%"}
{"SMILES": "N[C@@H]1CCN(c2nccc(-c3cnn4ncccc34)n2)C1", "target": "LRRK2", "read-out": "binding", "tested at": "1 µM", "quantity": "remaining binding", "value": "100%"}
{"SMILES": "N#Cc1ccc(Nc2ccc3[nH]c(=O)[nH]c3c2)c(Cl)c1", "target": "LRRK2 G2019S", "read-out": "cell-free assay", "technique": "competition with immobilised ligand", "tested at": "1 µM", "quantity": "remaining binding", "value": "93%"}
{"SMILES": "COc1cc(Cl)c(C(=O)N[C@@H](CN[C@H]2CC[C@@H](N)CC2)Cc2ccc(C#N)cc2)cc1-c1ccc(CN[C@H](C)c2ccc(C)cc2)o1", "target": "LRRK2", "read-out": "enzyme activity", "action": "inhibitor", "tested at": "1 µM", "quantity": "remaining activity", "value": "104%"}
{"SMILES": "CN([C@@H]1CCc2c(CC(=O)O)c3cc(S(C)(=O)=O)ccc3n2C1)S(=O)(=O)c1ccc(F)cc1", "target": "LRRK2", "read-out": "cell-free assay", "technique": "competition with immobilised ligand", "tested at": "1 µM", "quantity": "remaining binding", "value": "100%"}
{"SMILES": "CN(c1nccc(-c2cnn3ncccc23)n1)C1CC1", "target": "LRRK2 G2019S", "read-out": "binding", "tested at": "1 µM", "quantity": "remaining binding", "value": "100%"}
{"SMILES": "CN(C)CC#Cc1ccc(OCCCc2sc(N3CCc4cccc(C(=O)Nc5nc6ccccc6s5)c4C3)nc2C(=O)O)c(F)c1", "target": "LRRK2 G2019S", "read-out": "cell-free assay", "technique": "competition with immobilised ligand", "tested at": "1 µM", "quantity": "remaining binding", "value": "100%"}
{"SMILES": "O=C1Nc2ccc(Cl)cc2C1=Cc1cc(Cl)c(O)c(Cl)c1", "target": "LRRK2", "read-out": "cell-free assay", "tested at": "0.5 µM", "quantity": "remaining signal", "value": "11%"}
{"SMILES": "COc1cc(-c2cc(-c3ccc(N4CCNCC4)cc3)cnc2N)cc(OC)c1OC", "target": "LRRK2", "read-out": "enzyme activity", "action": "inhibitor", "tested at": "0.1 µM", "quantity": "inhibition", "value": "6%"}
{"SMILES": "CN(C)C1CCN(CC#Cc2nn(C3CCCC3)c3nc(NCc4ccccc4)ncc23)C1 (centres unmarked)", "target": "LRRK2", "read-out": "enzyme activity", "action": "inhibitor", "technique": "FRET", "tested at": "0.1 µM", "quantity": "inhibition", "value": "-1%"}
{"SMILES": "O=C(O)c1cc(-c2ccc(C3CCNCC3)cc2)c2ccc(-c3ccc(C(F)(F)F)cc3)cc2c1", "target": "LRRK2", "read-out": "cell-free assay", "technique": "competition with immobilised ligand", "tested at": "1 µM", "quantity": "remaining binding", "value": "100%"}
{"SMILES": "Cc1cnc(NC2CCOCC2)nc1-n1cnc(C(=O)NC(CN)c2cc(F)cc(Cl)c2)c1 (centres unmarked)", "target": "LRRK2", "read-out": "enzyme activity", "action": "inhibitor", "technique": "radiometric", "tested at": "1 µM", "quantity": "remaining activity", "value": "95%"}
{"SMILES": "Cc1ccc(C(=O)Nc2ccc(CN3CCN(C)CC3)c(C(F)(F)F)c2)cc1C#Cc1cnc2cccnn12", "target": "LRRK2", "read-out": "enzyme activity", "action": "inhibitor", "tested at": "23.5 nM", "quantity": "remaining activity", "value": "83%"}
{"SMILES": "CC(C)(O)[C@H]1CC[C@H](Nc2ccc3ncc(-c4cccc(C(F)(F)F)c4)n3n2)CC1", "target": "LRRK2", "read-out": "enzyme activity", "action": "inhibitor", "tested at": "1 µM", "quantity": "remaining activity", "value": "66.1%"}
{"SMILES": "C[C@H](NC(=O)c1cnc2n1[C@](C)(Cc1ccc(C#N)cc1)C(=O)N2c1cc(Cl)c(F)c(Cl)c1)C(=O)NC1(c2ccccn2)CC1", "target": "LRRK2 G2019S", "read-out": "cell-free assay", "technique": "competition with immobilised ligand", "tested at": "1 µM", "quantity": "remaining binding", "value": "100%"}
{"SMILES": "Cc1cnn2ncc(-c3ccnc(N(C)C)n3)c2c1", "target": "LRRK2 G2019S", "read-out": "binding", "tested at": "1 µM", "quantity": "remaining binding", "value": "100%"}
{"SMILES": "CC(C)CC(=O)N1CCc2nc(-c3ccc(Br)cc3)nc(N(C)Cc3ccccc3)c2C1", "target": "LRRK2 G2019S", "read-out": "cell-free assay", "technique": "competition with immobilised ligand", "tested at": "0.1 µM", "quantity": "remaining binding", "value": "100%"}
{"SMILES": "c1cnn2ncc(-c3ccnc(N4CCC45COC5)n3)c2c1", "target": "LRRK2 G2019S", "read-out": "binding", "tested at": "1 µM", "quantity": "remaining binding", "value": "21%"}
{"SMILES": "O=C(O)[C@H]1[C@H](Cn2nnc3ccccc3c2=O)CC[C@@H]1C(=O)c1ccc(OCCC2CCOCC2)cc1", "target": "LRRK2 G2019S", "read-out": "cell-free assay", "technique": "competition with immobilised ligand", "tested at": "1 µM", "quantity": "remaining binding", "value": "100%"}
{"SMILES": "CC(C)(C)c1nc(-c2cccc(NS(=O)(=O)c3c(F)cccc3F)c2F)c(-c2ccnc(N)n2)s1", "target": "LRRK2", "read-out": "enzyme activity", "action": "inhibitor", "technique": "radiometric", "tested at": "1 µM", "quantity": "remaining activity", "value": "102%"}
{"SMILES": "CN(C)c1ncc(F)c(-c2cnn3ncccc23)n1", "target": "LRRK2", "read-out": "binding", "tested at": "1 µM", "quantity": "remaining binding", "value": "50%"}
{"SMILES": "O=C(Nc1cnn(-c2csc(C(=O)NC3COC3)c2)c1)Nc1ccccc1Cl", "target": "LRRK2", "read-out": "enzyme activity", "action": "inhibitor", "tested at": "5 µM", "quantity": "remaining activity", "value": "88.2%"}
{"SMILES": "CN1CC(Oc2cnc(C#N)cc2-c2ccn3nc(NC(=O)C4CC4)cc3c2)C1", "target": "LRRK2", "read-out": "enzyme activity", "action": "inhibitor", "tested at": "1 µM", "quantity": "inhibition", "value": "-19%"}
